A selection: hits, their analogues and other compounds. The true share with any hit is near 4%.
Hsp70 act: Hsp70 transcriptional activators, primary screen, cell-based, HeLa, Hsp70 promoter luciferase, luminescence, 10 µM. AID 1203, 2008. actives 0.04% (n = 200,000). HeLa Hsp70 promoter luciferase reporter; scaled: vehicle 0, proteasome-inhibitor control 100%. activation, % at 10 µM;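 active means activation above the mean across all tested compounds plus 3 SD, cutoff set per campaign, cut at about 5.5% in these data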;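 further: 100% = MG132 at 30 µM as the positive control and 0% = DMSO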
S1P3 antagonist: S1P3 receptor antagonists, primary screen, cell-based | AID 485, 2006 | inhibition, % at 4.98 µM | Sphingosine 1-phosphate receptor 3 (Homo sapiens), Q99500 | actives 0.27% (n = 170,000) | CHO S1P3 NFAT-BLA reporter, FRET fluorescence, antagonist mode;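 active means inhibition above the plate cutoff, the mean inhibition of test wells on that plate plus 3 SD, cut at about 28% in these data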;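 further: cells challenged with S1P at its EC80 of 0.8 µM; blue over green emission ratio from cleaved BLA substrate after 4 h stimulation; 0% = S1P-stimulated wells and 100% = unstimulated DMSO-only wells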
Target sequence (Q99500 whole entry, looked up): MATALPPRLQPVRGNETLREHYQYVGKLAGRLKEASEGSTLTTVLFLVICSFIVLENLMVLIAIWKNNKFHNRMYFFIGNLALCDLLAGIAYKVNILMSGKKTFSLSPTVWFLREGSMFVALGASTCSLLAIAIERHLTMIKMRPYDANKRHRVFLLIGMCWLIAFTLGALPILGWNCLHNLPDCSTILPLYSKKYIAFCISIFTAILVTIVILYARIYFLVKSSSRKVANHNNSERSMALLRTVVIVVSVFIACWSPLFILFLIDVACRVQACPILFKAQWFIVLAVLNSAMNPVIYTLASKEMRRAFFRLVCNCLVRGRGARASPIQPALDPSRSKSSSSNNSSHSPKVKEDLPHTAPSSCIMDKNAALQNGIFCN
CHOP inhibitor: inhibitors of CHOP promoter induction, primary screen, cell-based, unfolded protein response, luciferase reporter | CHO-K1 CHOP-promoter luciferase, tunicamycin-induced, 15-18 h | inhibition, % at 10 µM | actives 3.8% (n = 220,000) | AID 2732, 2010;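 active means compounds that reduced the stress-induced luciferase reporter signal by more than about 70% of percent inhibition, limit read from the data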;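 further: 0% = tunicamycin plus vehicle and 100% = wells without tunicamycin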
MDM2 E3 inh: MDM2-luciferase reporter signal enhancers, primary screen, MDM2 E3 ligase inhibitor project, cell-based, luminescence, 1536-well. E3 ubiquitin-protein ligase Mdm2 (Homo sapiens), Q00987. cell-based MDM2 ubiquitination luciferase reporter, 2 h; 0 = plate control, 100 = twice control, blank-subtracted. signal enhancement, % at 5 µM. actives 0.11% (n = 210,000). AID 1230, 2008;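 active means signal enhancement of 30% or more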;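 further: luminescence tracks abundance of the self-degrading MDM2-luciferase fusion protein; higher signal means inhibition of MDM2 E3 ligase activity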
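Assay system: mammalian cells stably expressing self-ubiquitinating, self-degrading MDM2 E3–luciferase fusion. Quantity: 2000 cells in each well. Medium: DMEM culture medium. Compound dosing: single-point 5 µM. Timing: cell settling 4 h, compound treatment 2 h, both 37 °C. Technique: luciferase luminescence. Read-out basis: percent signal gain over controls, blank-subtracted. Benchmarks: plate controls and plate blanks.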
CHOP inh conf: retest of CHOP induction inhibitors, confirmation, cell-based; shares compounds with CHOP inhibitor; CHO-CHOP promoter luciferase reporter, tunicamycin-induced, luminescence; inhibition, % at 10 µM; actives 45% (n = 2,100); AID 504437, 2011;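 active means mean of three repeat readings of reporter signal inhibition above a set limit, cut at about 70% in these data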;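 further: 0% = tunicamycin plus vehicle and 100% = wells lacking tunicamycin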
Starred values were filed as active, the others as inactive; . = not tested or not shown.

SMILES	Hsp70 act	S1P3 antagonist	CHOP inhibitor	MDM2 E3 inh	CHOP inh conf
CCc1ccc(OCC(=O)NC(NC(=S)Nc2ccccc2)C(Cl)(Cl)Cl)cc1 (configuration not stated)	0	4	105*	-13	105*
CC(C)(C)OC(=O)N[C@@H](Cc1ccccc1)c1nnc(S(=O)(=O)Cc2ccccc2)o1	1	-9	109*	-9	125*
CNc1nc(-c2ccccc2)[n+](-c2ccc(C)cc2)s1	0	-3	97*	-12	10
CC(C)c1ccccc1NC(=O)COc1ccc(C(=O)NCCc2ccccc2)cc1	0	-6	107*	-13	31
Nc1cccc(Oc2ccc([N+](=O)[O-])cc2)c1	0	-9	19	-6	.
CCOC(=O)c1ccc(N2N=C(C)/C(=C/C=C/c3ccco3)C2=O)cc1	0	.	28	-23	.
O=C(NC(=O)c1ccc(Cl)cc1)Nc1ccc(-c2cnco2)cc1	.	4	-10	-10	.
Cc1ccccc1OCc1nc(-c2ccccc2)no1	0	-14	100*	-6	0
O=C(Nc1cccc(Cl)c1)C1C2CCC3C(CCC21)C3(Cl)Cl (configuration not stated)	-1	-4	16	-17	.
Cc1ccc(SCc2ccc(C(=O)N3CCCC3)cc2)cc1	0	-13	-12	-4	.
Cc1cc(/C=N/n2cnnc2)c(C)n1-c1ccc(OCc2ccccc2F)cc1	0	68*	111*	-10	103*
NC(=O)CC(NC(=O)Cc1cccc2ccccc12)c1ccc(N2CCN(c3ccccc3)CC2)c([N+](=O)[O-])c1 (configuration not stated)	.	.	87*	-8	.
O=C(COC(=O)c1ccccc1Nc1ccccc1)c1ccccc1	0	.	21	-16	.
Cc1ccc(N=C(NOCc2ccc(Cl)cc2Cl)c2nonc2N)c(C)c1	0	.	64	2	.
O=C(COc1ccccc1)N/N=C/c1ccc([N+](=O)[O-])o1	0	-5	-85	-15	.
Cc1ccc(N2CC(=O)Nc3c(oc4nc(-c5ccccc5)cc(C)c34)C2=O)cc1	.	12	97*	-4	-69
CCc1nc(SCC(=O)Nc2nccs2)c2oc3ccccc3c2n1	0	12	102*	-5	23
CCOC(=O)N1CCN(C(=O)c2ccc3c(=O)n(CCC4=CCCCC4)c(=S)[nH]c3c2)CC1	0	-5	33	-3	.
C=CCOc1nc2c(c(=O)n(C)c(=O)n2C)n1Cc1ccccc1Cl	0	.	28	-13	.
COc1ccccc1/C=C\C=N\n1c(C2CCCCC2)n[nH]c1=S	0	.	108*	0	3
CN(C)CCCNC(NC(=O)c1cccs1)C(Cl)(Cl)Cl (configuration not stated)	0	-17	0	-15	.
CC(=O)OCCNc1cc(SC(C)C)c2nonc2c1[N+](=O)[O-]	0	9	4	-7	.
CC(C)(C)OC(=O)N[C@@H](Cc1ccccc1)c1nnc(SCC(=O)O)o1	0	-36	20	12	.
CC(C)(C=O)C1=CC(=O)c2ccccc2C1=O	0	13	98*	-5	-225
Cc1ccc(S(=O)(=O)N/N=C\c2cn(-c3ccccc3)nc2-c2ccccc2)cc1	0	.	97*	-33	5
SMILES	Hsp70 act	S1P3 antagonist	CHOP inhibitor	MDM2 E3 inh	CHOP inh conf
N#C/C(=C\c1ccco1)C(=O)NCc1ccccc1	0	-20	-24	-3	.
COc1ccc(OCCC(=O)NCC23CC4CC(CC(C4)C2)C3)cc1	0	-10	29	-11	.
CCN(CC)c1ccc(NC(=O)C2=CCN(S(=O)(=O)c3ccc(F)cc3)CC2)c(C)c1	0	12	-6	.	.
O=C(ONc1ccc(N=NC(=O)c2ccccc2O)cc1)c1ccccc1	0	.	107*	-9	132*
COc1ccc(CN2C(=O)C(=O)N(CC(N)=O)C2=O)cc1	0	1	5	-17	.
CCN(CC)CC(=O)Nc1scc2c1c(=O)oc1ccccc12	.	-16	-10	-6	.
CCCc1ccc(O)c(N=Cc2cc(Br)cc(OCC)c2O)c1	0	-8	97*	-4	110*
O=C(CSc1nc(-c2ccccc2)cs1)Nc1ccccc1[N+](=O)[O-]	0	-7	-4	-9	.
